Legend:
CCRF-CEM = experiment: Cytotoxicity against human CEM cell; format: functional
[1] = tested on: Human immunodeficiency virus 1; experiment: Antiviral activity against HIV1; format: functional, organism-based
Method in brief: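 Antiviral assay run in primary human lymphocytes.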

HepG2 = experiment: Cytotoxicity against human HepG2 cells; format: functional
Vero = experiment: (§1) Cytotoxicity against african green monkey Vero cells; format: cell-based; settings: chlorocebus sabaeus, vero
Hepatitis B virus = experiment: Antiviral activity against Hepatitis B virus; format: functional, organism-based
Method in brief: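 Anti-HBV activity measured in HepG2 cells.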

PBMC = experiment: (§2) Cytotoxicity against human PBMC; format: cell-based; settings: pbmc
[2] = as §1; format: cell-based; settings: chlorocebus sabaeus, Vero cells
[3] = as §2; format: cell-based; settings: PBMC (peripheral blood mononuclear cells)

Compound: CCCCCCCCCCCCCC(=O)Nc1nc(N)nc2c1ncn2[C@H]1CO[C@@H](CO)O1
- CC50 (CCRF-CEM): 4.6 µM
- EC50 [1]: 6.5 µM
- EC90 [1]: 27 µM
- CC50 (HepG2): 56 µM
- CC50 (Vero): 7.7 µM
- EC50 (Hepatitis B virus): > 10 µM
- EC90 (Hepatitis B virus): > 10 µM
- CC50 (PBMC): > 100 µM

Compound: CC(=O)Nc1nc(N)nc2c1ncn2[C@H]1CO[C@@H](CO)O1
- CC50 (CCRF-CEM): > 100 µM
- EC50 [1]: 0.56 µM
- EC90 [1]: 12 µM
- CC50 (HepG2): > 100 µM
- CC50 (Vero): > 100 µM
- EC50 (Hepatitis B virus): > 10 µM
- EC90 (Hepatitis B virus): > 10 µM
- CC50 (PBMC): > 100 µM

Compound: CCCC(=O)Nc1nc(N)nc2c1ncn2[C@H]1CO[C@@H](CO)O1
- CC50 (CCRF-CEM): > 100 µM
- EC50 [1]: 9.2 µM
- EC90 [1]: 38 µM
- CC50 (HepG2): > 100 µM
- CC50 (Vero): > 100 µM
- EC50 (Hepatitis B virus): > 10 µM
- EC90 (Hepatitis B virus): > 10 µM
- CC50 (PBMC): > 100 µM

Compound: CCCCCC(=O)Nc1nc(N)nc2c1ncn2[C@H]1CO[C@@H](CO)O1
- CC50 (CCRF-CEM): > 100 µM
- EC50 [1]: 34 µM
- EC90 [1]: > 100 µM
- CC50 (HepG2): > 100 µM
- CC50 (Vero): > 100 µM
- EC50 (Hepatitis B virus): > 10 µM
- EC90 (Hepatitis B virus): > 10 µM
- CC50 (PBMC): > 100 µM

Compound: CCCCCCCC(=O)Nc1nc(N)nc2c1ncn2[C@H]1CO[C@@H](CO)O1
- CC50 (CCRF-CEM): > 100 µM
- EC50 [1]: 21 µM
- EC90 [1]: 56 µM
- CC50 (HepG2): > 100 µM
- CC50 (Vero): > 100 µM
- EC50 (Hepatitis B virus): > 10 µM
- EC90 (Hepatitis B virus): > 10 µM
- CC50 (PBMC): > 100 µM

Compound: CCCCCCCCCC(=O)Nc1nc(N)nc2c1ncn2[C@H]1CO[C@@H](CO)O1
- CC50 (CCRF-CEM): 65 µM
- EC50 [1]: 26 µM
- EC90 [1]: 65 µM
- CC50 (HepG2): > 100 µM
- CC50 (Vero): > 100 µM
- EC50 (Hepatitis B virus): > 10 µM
- EC90 (Hepatitis B virus): > 10 µM
- CC50 (PBMC): > 100 µM

Compound: CCCCCCCCCCCC(=O)Nc1nc(N)nc2c1ncn2[C@H]1CO[C@@H](CO)O1
- CC50 (CCRF-CEM): 13 µM
- EC50 [1]: 3.6 µM
- EC90 [1]: 18 µM
- CC50 (HepG2): > 100 µM
- CC50 (Vero): 53 µM
- EC50 (Hepatitis B virus): > 10 µM
- EC90 (Hepatitis B virus): > 10 µM
- CC50 (PBMC): 60 µM

Compound: CCCCCCCCCCCCCCCC(=O)Nc1nc(N)nc2c1ncn2[C@H]1CO[C@@H](CO)O1
- CC50 (CCRF-CEM): > 100 µM
- EC50 [1]: 1.2 µM
- EC90 [1]: 6 µM
- CC50 (HepG2): > 100 µM
- CC50 (Vero): 90 µM
- EC50 (Hepatitis B virus): > 10 µM
- EC90 (Hepatitis B virus): > 10 µM
- CC50 (PBMC): > 100 µM

Compound: CCCCCCCC/C=C\CCCCCCCC(=O)Nc1nc(N)nc2c1ncn2[C@H]1CO[C@@H](CO)O1
- CC50 (CCRF-CEM): 13 µM
- EC50 [1]: 3.5 µM
- EC90 [1]: 13 µM
- CC50 (HepG2): 11 µM
- CC50 [2]: 19 µM
- EC50 (Hepatitis B virus): > 10 µM
- EC90 (Hepatitis B virus): > 10 µM
- CC50 [3]: 76 µM

Compound: Nc1nc(N)c2ncn([C@H]3CO[C@@H](CO)O3)c2n1 [AMDOXOVIR]
- CC50 (CCRF-CEM): > 100 µM
- EC50 [1]: 0.45 µM
- EC90 [1]: 7.6 µM
- CC50 (HepG2): > 100 µM
- CC50 (Vero): > 100 µM
- EC50 (Hepatitis B virus): 12 µM
- EC90 (Hepatitis B virus): > 100 µM
- CC50 (PBMC): > 100 µM

Compound: Cc1cn([C@H]2C[C@H](N=[N+]=[N-])[C@@H](CO)O2)c(=O)[nH]c1=O [ZIDOVUDINE]
- CC50 (CCRF-CEM): 14 µM
- EC50 [1]: 0.0037 µM
- EC90 [1]: 0.047 µM
- CC50 (HepG2): > 100 µM
- CC50 (Vero): 56 µM
- EC50 (Hepatitis B virus): > 10 µM
- EC90 (Hepatitis B virus): > 10 µM
- CC50 [3]: > 100 µM

— ChEMBL document CHEMBL3351712, “Synthesis and antiviral evaluation of 2-amino-6-carbamoylpurine dioxolane nucleoside derivatives and their phosphoramidates prodrugs” (Bioorg Med Chem, 2014)
